Measured values as given in ChEMBL document CHEMBL1124081, “Synthesis and antiulcer activity of 5,11-dihydro[1]benzoxepino[3,4-b]pyridines” (J Med Chem, 1988).
Several values for one entry are separate records, joined by “and”; a condition that tells them apart may be missing. Identical values can stand only once.

Tests used:
Rattus norvegicus [1] = experiment: The antiulcer activity against stress-induced ulcer in rats by 30 mg/kg peroral administration.; type: functional; details: route oral
Method in brief: (§1)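 Rats, 190-210 g, fasted 17 h with water allowed. Compound given orally 10 min before stress, 0.5 mL/100 g. Restrained in stress cage and immersed in 23 ± 1 °C water for 7 h without food or water. CO2 kill, stomach opened along greater curvature, total glandular ulcer length (mm) measured. % inhibition = (control − treated)/control × 100. Student's t test.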

Rattus norvegicus [2] = experiment: Inhibition of stress-induced ulcer formation in rats by 10 mg/kg p.o. administration.; type: functional; details: for inhibition in vivo at 10 mg/kg: Rattus norvegicus; for Inhibition: 10 mg/kg; method in brief: as §1
[3] = biological target: T1, Muscarinic acetylcholine receptor (Rattus norvegicus) (UniProt P08482+P08483+P08485+P08911+P10980); experiment: Percentage inhibition for Muscarinic acetylcholine receptor at concentration 10 e-5M
Method in brief: (§2)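 Rat striatum homogenized in 10 vol distilled water, diluted to 200 vol of wet tissue weight with 50 mM Na-K phosphate buffer pH 7.4 (1 mL ≈ 5 mg wet tissue). [3H]quinuclidinyl benzilate (final 1.26 nM) plus drug in 10% ethanol, 37 °C for 60 min. Nonspecific binding defined with dexetimide (final 1 μM). Rapid GF/B filtration, three ice-cold buffer rinses, liquid scintillation counting.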

[4] = biological target: Muscarinic acetylcholine receptor; experiment: Binding affinity was measured for Muscarinic acetylcholine receptor; type: protein assay; method in brief: as §2
[5] = biological target: T1, Muscarinic acetylcholine receptor (Rattus norvegicus); experiment: Percentage inhibition for Muscarinic acetylcholine receptor at concentration 10 e-6M; type: protein assay; method in brief: as §2
[6] = biological target: T1, Muscarinic acetylcholine receptor (Rattus norvegicus); experiment: Percentage inhibition […] concentration 10 e-5M; type: protein assay

| Structure (SMILES) | inhibition in vivo at 30 mg/kg (Rattus norvegicus [1]) [%] | inhibition in vivo at 10 mg/kg (Rattus norvegicus [2]; po) [%] | further results |
| --- | --- | --- | --- |
| c1cncc(NC2c3ccccc3OCc3ncccc32)c1 (stereo not given) | 15 | – | – |
| CC1CC[C@H](C)N1CCNC1c2ccccc2OCc2ncccc21 (stereo not given in full) | 69 | 64 | – |
| c1ccc2c(c1)OCc1ncccc1C2NCCN1CCCCC1 (stereo not given) | 52 | – | – |
| CCNCCNC1c2ccccc2OCc2ncccc21 (stereo not given) | < 55 | – | – |
| CN/C(=N\CCSCc1nc[nH]c1C)NC#N [CIMETIDINE] | < 39 | – | inhibition in vivo at 10 mg/kg (Rattus norvegicus [2]; route oral): 33% |
| CCN(CC)CCNC1c2ccccc2Oc2ncccc21 (stereo not given) | < 60 | 18 | – |
| CCN(CC)CCNC1c2ccccc2OCc2ncccc21 (single isomer, unassigned) [listing 1 of 2 here] | – | – | inhibition [3]: 38% |
| CCN(CC)CCN(CC)C1c2ccccc2OCc2ncccc21 (stereo not given) | 33 | – | inhibition [3]: 15% |
| CC1CCC(C)N1CCNC1c2ccccc2OCc2ncccc21 (stereo not given) | 94 | 67 | – |
| CN(C)CCNC1c2ccccc2OCc2ncccc21 (stereo not given) | 85 | 24 | – |
| O=C(Cn1ccnc1)NC1c2ccccc2OCc2ncccc21 (stereo not given) | 12 | 6 | – |
| Cc1ccc2c(c1)C(N1CCN(C)CC1)c1cccnc1CO2 (stereo not given) | 7 | – | – |
| NCCNC1c2ccccc2OCc2ncccc21 (stereo not given) | 19 | – | – |
| CCN1CCCC(NC2c3ccccc3OCc3ncccc32)C1 (stereo not given) | 67 | – | – |
| CN1CCN(CC(=O)N2c3ccccc3C(=O)Nc3cccnc32)CC1 [PIRENZEPINE] | < 86 | < 67 | – |
| CCN(CC)CCNC1c2cc(C)ccc2OCc2ncccc21 (stereo not given) | 40 | – | – |
| c1ccc2c(c1)OCc1ncccc1C2NC1CN2CCC1CC2 (stereo not given) | 36 | – | – |
| CCN(CC)CCNC1c2ccccc2OCc2ncccc21 (single isomer, unassigned) [listing 2 of 2 here] | – | – | Ki [4]: 1100 nM; Inhibition (Rattus norvegicus [2]; route oral): <55% |

| Structure (SMILES) | inhibition in vivo at 30 mg/kg (Rattus norvegicus [1]) [%] | inhibition in vivo at 10 mg/kg (Rattus norvegicus [2]; po) [%] | further results |
| --- | --- | --- | --- |
| CCN(CC)CCNC1c2cccnc2COc2c(C)cccc21 (stereo not given) | < 48 | < 36 | – |
| CN1CCN(CC(=O)NC2c3ccccc3OCc3ncccc32)CC1 (stereo not given) | < 56 | 31 | inhibition [5]: 3% |
| CCN(CC)CC(=O)NC1c2ccccc2OCc2ncccc21 (stereo not given) | 16 | 10 | – |
| CCN(CC)CCNC1c2ccccc2OCc2ncccc21 (single isomer, unassigned; (+)) | – | < 63 | Ki [4]: 3000 nM |
| c1ccc2c(c1)OCc1ncccc1C2NCCN1CCOCC1 (stereo not given) | 73 | 7 | – |
| CCN(CC)CCNC1c2ccccc2OCc2ncccc21 (stereo in doubt; 11) | 85 | – | Ki [4]: 1600 nM; Inhibition (Rattus norvegicus [2]; route oral): 65% and 57% |
| CC1CCCC(C)N1CCNC1c2ccccc2OCc2ncccc21 (stereo not given) | < 64 | – | inhibition [5]: 3% |
| CCN(CC)CC(C)NC1c2ccccc2OCc2ncccc21 (stereo not given) | 62 | – | – |
| CCN(CC)CCNC1c2ccccc2SCc2ncccc21 (stereo not given) | 19 | – | – |
| CCN(CC)CCNC1c2cc(F)ccc2OCc2ncccc21 (stereo not given) | < 87 | < 53 | – |
| CC(C)N(CC(=O)NC1c2ccccc2OCc2ncccc21)C(C)C (stereo not given) | < 45 | 17 | inhibition [6]: 12% |
| CC(C)N(CCNC1c2ccccc2OCc2ncccc21)C(C)C (stereo not given) | 88 | 61 | – |
| CCN(CC)CCNC1c2cc(Cl)ccc2OCc2ncccc21 (stereo not given) | 30 | – | – |
| CCN(CC)CCCNC1c2ccccc2OCc2ncccc21 (stereo not given) | 55 | 34 | – |
| c1ccc2c(c1)OCc1ncccc1C2NCCN1CCCC1 (stereo not given) | 72 | 68 | – |
| CN1CCN(C2c3ccccc3OCc3ncccc32)CC1 (stereo not given) | 76 | – | inhibition in vivo at 10 mg/kg (Rattus norvegicus [2]; route oral): 28% |
| CCN(CC)CCN(C(C)=O)C1c2ccccc2OCc2ncccc21 (stereo not given) | 0 | – | – |
